# Experimental data published in ChEMBL document CHEMBL4342513, “Implementation of the CYP Index for the Design of Selective Tryptophan-2,3-dioxygenase Inhibitors” (ACS Med Chem Lett, 2020).
# How the values were obtained:
# [1] = molecular target: T1, Tryptophan 2,3-dioxygenase (Homo sapiens, UniProt P48775); assay: Inhibition of TDO (unknown origin)
# Cytochrome P450 3A4 = Cytochrome P450 3A4 (Homo sapiens, UniProt P08684); assay: Inhibition of CYP3A4 (unknown origin); assay type: ADME
# [2] = molecular target: Indoleamine 2,3-dioxygenase 1 (Homo sapiens, UniProt P14902); assay: Inhibition of IDO1 in human A172 cells after 24 hrs in presence of IFNgamma by NFK green reagent based assay; assay type: cell-based
# Homo sapiens [3] = organism: Homo sapiens; assay: Selectivity index, ratio of EC50 for inhibition of IDO1 in human A172 cells in presence of IFNgamma to EC50 for inhibition of TDO in human SW48 cells; assay type: cell-based
# Homo sapiens [4] = organism: Homo sapiens; assay: Selectivity index, ratio of IC50 for inhibition of CYP3A4 (unknown origin) to EC50 for inhibition of EC50 for inhibition of TDO in human SW48 cells; assay type: cell-based
# [5] = molecular target: T1, Tryptophan 2,3-dioxygenase; assay: Inhibition of TDO in human SW48 cells after 24 hrs by NFK green reagent based assay; assay type: cell-based
# [6] = Lipophilicity, log D of compound at pH 7.4; assay type: physicochemical; settings: buffer
# [7] = Clearance in mouse liver microsomes; assay type: ADME, Microsome
# Procedure, shortened: (§1)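 Clearance was measured in liver microsome incubations from human, rat and mouse. It is expressed as scaled clearance in mL/min/kg.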
# [8] = Clearance in rat liver microsomes; assay type: ADME, Microsome; procedure, shortened: as §1
# [9] = Clearance in human liver microsomes; assay type: ADME, Microsome; procedure, shortened: as §1
# [10] = Apparent permeability across apical to basolateral side in MDCK cells; assay type: ADME, cell-based, Canis lupus familiaris; settings: dog
# [11] = molecular target: T1, Tryptophan 2,3-dioxygenase; assay: Inhibition of recombinant human TDO using L-tryptophan as substrate preincubated for 5 mins followed by substrate addition and measured after 15 mins by RapidFire-Mass spectrometry
# [12] = Volume of distribution at steady state in mouse; assay type: ADME, organism-based; settings: in vivo, read-out: Vdss
# [13] = Protein binding in mouse plasma assessed as unbound fraction; assay type: ADME, cell-free
# [14] = Unbound clearance in mouse plasma; assay type: ADME, cell-free
# [15] = Oral bioavailability in mouse at 1 mg/kg dosed as cassette formulation; assay type: ADME, organism-based; settings: in vivo
# [16] = Clearance in iv dosed mouse plasma; assay type: ADME, organism-based
# Procedure, shortened: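 Compounds were given to mice as discrete (single-compound) intravenous doses. Plasma clearance (CLp) is expressed in mL/min/kg.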
# [17] = AUC (infinity) in mouse; assay type: ADME, organism-based; set-up: time infinity; settings: in vivo
# [18] = Half life in mouse; assay type: ADME, organism-based; settings: in vivo
# [19] = Kinetic solubility of compound; assay type: physicochemical; settings: read-out: Kinetic_solubility
# [20] = Oral bioavailability in mouse at 5 mg/kg; assay type: ADME, organism-based; settings: in vivo
# Indoleamine 2,3-dioxygenase 1, sequence (P14902 whole entry): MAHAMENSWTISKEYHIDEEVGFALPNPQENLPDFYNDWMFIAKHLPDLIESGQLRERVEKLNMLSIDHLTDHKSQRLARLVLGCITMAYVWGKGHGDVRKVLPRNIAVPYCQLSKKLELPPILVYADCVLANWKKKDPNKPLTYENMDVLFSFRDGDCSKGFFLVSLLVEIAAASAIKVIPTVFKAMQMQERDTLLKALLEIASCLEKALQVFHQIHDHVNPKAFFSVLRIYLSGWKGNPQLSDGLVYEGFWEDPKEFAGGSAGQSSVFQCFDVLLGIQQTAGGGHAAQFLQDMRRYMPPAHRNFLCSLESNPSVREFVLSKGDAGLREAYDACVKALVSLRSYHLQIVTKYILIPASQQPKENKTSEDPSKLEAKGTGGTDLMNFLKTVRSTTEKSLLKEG
# Cytochrome P450 3A4, sequence (P08684 whole entry): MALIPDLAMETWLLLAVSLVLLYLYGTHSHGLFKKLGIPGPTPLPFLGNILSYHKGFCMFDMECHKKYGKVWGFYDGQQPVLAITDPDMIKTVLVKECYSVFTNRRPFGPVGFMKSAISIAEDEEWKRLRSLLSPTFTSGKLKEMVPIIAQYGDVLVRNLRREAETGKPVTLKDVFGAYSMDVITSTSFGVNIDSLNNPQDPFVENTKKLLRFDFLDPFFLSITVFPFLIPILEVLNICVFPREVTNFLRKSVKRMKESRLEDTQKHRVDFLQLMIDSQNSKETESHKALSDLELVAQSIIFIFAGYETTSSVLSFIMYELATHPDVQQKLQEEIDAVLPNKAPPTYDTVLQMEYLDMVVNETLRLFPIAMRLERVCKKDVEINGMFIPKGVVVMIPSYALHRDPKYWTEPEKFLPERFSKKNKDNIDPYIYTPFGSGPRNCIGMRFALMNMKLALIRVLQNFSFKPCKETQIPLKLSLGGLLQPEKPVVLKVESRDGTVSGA
# T1 sequence (P48775 whole entry): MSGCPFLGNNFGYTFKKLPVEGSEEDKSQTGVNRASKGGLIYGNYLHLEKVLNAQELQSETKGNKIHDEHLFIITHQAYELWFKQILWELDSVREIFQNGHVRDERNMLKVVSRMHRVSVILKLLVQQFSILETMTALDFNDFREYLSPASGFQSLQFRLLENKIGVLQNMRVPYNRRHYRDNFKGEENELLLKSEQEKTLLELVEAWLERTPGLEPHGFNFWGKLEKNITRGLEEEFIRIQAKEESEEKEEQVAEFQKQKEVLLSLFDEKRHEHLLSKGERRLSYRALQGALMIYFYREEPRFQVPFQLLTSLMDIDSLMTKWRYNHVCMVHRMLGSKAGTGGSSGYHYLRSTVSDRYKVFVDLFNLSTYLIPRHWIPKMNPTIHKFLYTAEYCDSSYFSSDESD
IC50 (Cytochrome P450 3A4),EC50 [2],EC50 [5],CLhep predicted [7],CLhep predicted [8],CLhep predicted [9],Compound,Ratio EC50 (Homo sapiens [3]),Ratio IC50/EC50 (Homo sapiens [4]),other results
–,–,–,–,–,–,NS(=O)(=O)NCCNc1nonc1C(=NO)Nc1ccc(F)c(Br)c1 [EPACADOSTAT],–,–,IC50 [1]: > 10000 nM
> 10000 nM,970 nM,87 nM,–,–,–,CS(=O)(=O)N1CC[C@@H]([C@H]2c3ccccc3-c3cncn32)[C@H](O)C1,11,> 120,logD [6]: 0.7
1600 nM,10000 nM,130 nM,39 mL/min/kg,19 mL/min/kg,< 3.9 mL/min/kg,CP(C)(=O)c1ccc2c(c1)[C@@H](O)[C@H]([C@H]1c3ccccc3-c3cncn31)CC2,77,12,–
–,670 nM,62 nM,75 mL/min/kg,42 mL/min/kg,16 mL/min/kg,C[C@H]([C@H](O)C1CCCCC1)[C@H]1c2ccccc2-c2cncn21,11,–,logD [6]: 3.9
3300 nM,690 nM,60 nM,79 mL/min/kg,44 mL/min/kg,14 mL/min/kg,N#Cc1ccc2c(c1)[C@@H](O)[C@H]([C@H]1c3ccccc3-c3cncn31)CC2,12,55,Papp A→B [10]: 1.7 ×10⁻⁶ cm/s
–,–,–,–,–,–,OCCC1c2ccccc2-n2nncc21 (centres undefined),–,–,IC50 [11]: > 25000 nM
–,–,–,–,–,–,OCCn1c2ccccc2c2cncn21,–,–,IC50 [11]: 20 nM
–,–,71 nM,–,–,–,CC(C)([C@H](O)c1ncco1)[C@H]1c2ccccc2-c2cncn21,–,< 2,logD [6]: 2.3
8200 nM,4600 nM,54 nM,45 mL/min/kg,33 mL/min/kg,< 3.9 mL/min/kg,O[C@@H]1c2nonc2CC[C@H]1[C@H]1c2ccccc2-c2cncn21,85,150,Vd [12]: 1.1 L/kg; fraction unbound [13]: 0.27; CL free [14]: 230 mL/min/kg; bioavailability [15]: < 5%; clearance [16]: 63 mL/min/kg; AUC ([17]; BLD = below limit of detection): Bld; Papp A→B [10]: 23 ×10⁻⁶ cm/s; half-life [18]: 12.6 min; solubility kinetic [19]: 165 µM
–,–,–,–,–,–,O=C1CC(c2c[nH]c3ccc(F)cc23)C(=O)N1 (centres undefined) [PF-06840003],–,–,IC50 [1]: > 10000 nM
–,–,–,–,–,–,OCCC1c2ccccc2-c2cncn21 (centres undefined),–,–,IC50 [11]: 20 nM
600 nM,1600 nM,72 nM,–,–,–,O[C@@H]1COCC[C@H]1[C@H]1c2ccccc2-c2cncn21,22,8.3,logD [6]: 1.3
> 10000 nM,–,130 nM,45 mL/min/kg,37 mL/min/kg,< 3.9 mL/min/kg,O[C@@H]1c2ccnn2CC[C@H]1[C@H]1c2ccccc2-c2cncn21,35,> 77,Vd [12]: 1.1 L/kg; fraction unbound [13]: 0.09; CL free [14]: 310 mL/min/kg; bioavailability [15]: 140%; clearance [16]: 28 mL/min/kg; AUC(0-inf) [17]: 0.81 µM·h; Papp A→B [10]: 13 ×10⁻⁶ cm/s; half-life [18]: 46.8 min; solubility kinetic [19]: 149 µM; bioavailability [20]: 70%
> 10000 nM,> 25000 nM,7400 nM,14 mL/min/kg,6.1 mL/min/kg,< 3.9 mL/min/kg,O[C@@H]1c2nncn2CC[C@H]1[C@H]1c2ccccc2-c2cncn21,> 3,> 1,–
3600 nM,2600 nM,35 nM,67 mL/min/kg,26 mL/min/kg,7.4 mL/min/kg,NC(=O)c1ccc2c(c1)[C@@H](O)[C@H]([C@H]1c3ccccc3-c3cncn31)CC2,74,100,–
6000 nM,880 nM,39 nM,64 mL/min/kg,33 mL/min/kg,6.6 mL/min/kg,CS(=O)(=O)c1ccc2c(c1)[C@@H](O)[C@H]([C@H]1c3ccccc3-c3cncn31)CC2,23,150,–
< 100 nM,800 nM,–,67 mL/min/kg,46 mL/min/kg,11 mL/min/kg,O[C@@H]1c2ccncc2CC[C@H]1[C@H]1c2ccccc2-c2cncn21,17,< 2,–
